Experimental data taken from BindingDB's records for doi:10.1021/jm049620r (University of Florida, 2004).
Bridge positions count the residues as written; N and C are the ends. Peptide text beside a SMILES is read from it.

Molecular target: Melanocyte-stimulating hormone receptor (Mus musculus, UniProt Q01727)
Test: Agonistic activity against mouse Melanocortin 1 Receptor
Method in brief: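 HEK-293 cells stably expressing the receptor (G418 selection), transiently transfected with a CRE/β-galactosidase reporter. Lysates read with ONPG at OD405 and normalized to protein content and forskolin (10^-4 M) response. EC50 from nonlinear least-squares fit, at least three independent experiments.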

Sequence of Melanocyte-stimulating hormone receptor (Q01727 whole entry): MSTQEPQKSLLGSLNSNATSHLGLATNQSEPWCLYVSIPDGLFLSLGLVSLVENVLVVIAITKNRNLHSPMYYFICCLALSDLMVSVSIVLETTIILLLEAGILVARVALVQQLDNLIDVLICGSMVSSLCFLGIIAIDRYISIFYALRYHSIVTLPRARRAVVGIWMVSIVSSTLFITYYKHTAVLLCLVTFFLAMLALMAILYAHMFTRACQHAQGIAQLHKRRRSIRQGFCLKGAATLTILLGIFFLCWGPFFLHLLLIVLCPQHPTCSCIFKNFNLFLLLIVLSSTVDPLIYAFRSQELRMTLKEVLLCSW

An EC50 of 5.12 µM was found for C[C@@H]1NC(=O)[C@H](CC(N)=O)NC(=O)[C@H](Cc2ccccc2)NC(=O)[C@H](Cc2ccccc2)NC(=O)[C@H](CCCNC(=N)N)NC(=O)[C@@H](NC(=O)[C@@H](N)Cc2ccc(O)cc2)CSSC[C@@H](C(=O)N[C@@H](Cc2ccc(O)cc2)C(N)=O)NC(=O)[C@H](Cc2ccccc2)NC1=O (H-YCRFFNAFCY-NH2; disulfide 2-9) in this work.
